Results on 45 compounds are retold here after ChEMBL document CHEMBL3351711, “Design, synthesis and biological evaluation of novel 6H-benzo[c]chromen-6-one, and 7,8,9,10-tetrahydro-benzo[c]chromen-6-one derivatives as potential cholinesterase inhibitors” (Bioorg Med Chem, 2014).

Molecules are shown by their SMILES.

The target in test [1] is Cholinesterase (Homo sapiens, UniProt P06276). Put plainly: Inhibition of human recombinant BuChE using butyrylthiocholine iodide substrate incubated for 15 mins by spectrophotometry based Ellman's method.
Chain of Cholinesterase (P06276 whole entry): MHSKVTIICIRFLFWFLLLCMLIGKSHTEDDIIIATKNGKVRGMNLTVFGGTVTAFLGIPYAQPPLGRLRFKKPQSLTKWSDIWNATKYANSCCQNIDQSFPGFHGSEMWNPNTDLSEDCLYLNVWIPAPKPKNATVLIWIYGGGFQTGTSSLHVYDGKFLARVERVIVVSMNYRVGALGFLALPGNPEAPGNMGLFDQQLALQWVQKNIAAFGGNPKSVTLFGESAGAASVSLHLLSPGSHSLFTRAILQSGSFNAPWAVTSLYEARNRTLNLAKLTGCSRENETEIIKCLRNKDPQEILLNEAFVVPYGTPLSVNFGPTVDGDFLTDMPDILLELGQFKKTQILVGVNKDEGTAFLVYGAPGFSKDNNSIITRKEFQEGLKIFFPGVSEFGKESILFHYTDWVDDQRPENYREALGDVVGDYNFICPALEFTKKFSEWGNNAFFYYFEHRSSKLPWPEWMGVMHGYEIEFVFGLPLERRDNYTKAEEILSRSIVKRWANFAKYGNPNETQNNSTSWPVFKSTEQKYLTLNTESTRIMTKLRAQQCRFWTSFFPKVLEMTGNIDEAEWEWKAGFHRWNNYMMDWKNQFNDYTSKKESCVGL
Test [2] is filed under the species Homo sapiens. Briefly: Selectivity index, ratio of IC50 for human recombinant BuChE to IC50 for human recombinant AChE.
The target of test [3] is Acetylcholinesterase (Homo sapiens, UniProt P22303). Briefly: Inhibition of human recombinant AChE using acetylthiocholine iodide substrate incubated for 15 mins by spectrophotometry based Ellman's method.
Chain of Acetylcholinesterase (P22303 whole entry): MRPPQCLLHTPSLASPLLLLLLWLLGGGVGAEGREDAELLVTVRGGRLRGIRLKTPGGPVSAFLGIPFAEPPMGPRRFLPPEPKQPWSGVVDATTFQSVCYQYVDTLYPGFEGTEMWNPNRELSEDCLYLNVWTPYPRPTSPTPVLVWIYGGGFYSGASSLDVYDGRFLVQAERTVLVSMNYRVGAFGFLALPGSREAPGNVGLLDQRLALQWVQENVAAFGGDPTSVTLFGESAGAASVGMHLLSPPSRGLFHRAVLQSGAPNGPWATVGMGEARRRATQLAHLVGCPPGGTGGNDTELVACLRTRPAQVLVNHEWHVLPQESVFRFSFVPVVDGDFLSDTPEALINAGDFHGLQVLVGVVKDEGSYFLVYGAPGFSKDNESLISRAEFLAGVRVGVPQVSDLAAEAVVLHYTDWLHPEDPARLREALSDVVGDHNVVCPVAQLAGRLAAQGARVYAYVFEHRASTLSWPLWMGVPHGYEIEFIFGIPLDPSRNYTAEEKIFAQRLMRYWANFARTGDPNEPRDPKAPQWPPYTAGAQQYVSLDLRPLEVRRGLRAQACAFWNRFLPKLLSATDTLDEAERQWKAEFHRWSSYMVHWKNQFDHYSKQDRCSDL
In test [4] the test system is Rattus norvegicus. Put plainly: Antagonism of scopolamine-induced passive avoidance in Wistar rat assessed as latency of visiting dark box measured for 5 mins at 1 mg/kg, po dosed 30 mins after scopolamine challenge and measured 1 hr post dose. It is filed as functional. In outline: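 Rats, 10 per compound. Scopolamine 1 mg/kg ip given 30 min before the test compound (1 mg/kg oral). One hour after dosing, rats placed in the illuminated compartment with the door closed for 30 s habituation. Door then opens automatically and latency to enter the dark box is timed over 5 min. Antagonism (%) is scaled against the latency difference between no-scopolamine and scopolamine-only groups, taken as 100%.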

The species entered for test [5] is Homo sapiens. Put plainly: Selectivity index, ratio of IC50 for human recombinant AChE to IC50 for human recombinant BuChE. In outline: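 Modified Ellman assay in Tris-HCl pH 8.0 with DTNB (0.34 mM final). Human recombinant AChE (0.4 U/mL solution) with acetylthiocholine iodide; human recombinant BuChE (1.6 U/mL solution) with butyrylthiocholine iodide (1.5 mM final). 15 min at 27 °C, read at 412 nm against enzyme-free blank and inhibitor-free control, in triplicate. IC50s fitted by sigmoidal Hill slope; ratio of the two IC50s.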

For the compound `COc1cccc(CC2CCN(CCOc3ccc4c(c3)oc(=O)c3ccccc34)CC2)c1`, the results for the IC50 in test [1] and in test [3] were more than 40 µM and 29.3 µM, respectively. The Ratio IC50 in test [2] is more than 1.
For `COc1cc(C(C)N(C)C)c2c(c1)oc(=O)c1ccccc12` (racemic), the Ratio IC50 in test [2] came to 1.6.
Take `O=c1oc2cc(OCCCN3CCN(Cc4ccccc4)CC3)ccc2c2c1CCCC2`: the IC50 in test [1] turned out to be 3.1 µM; in test [3], 0.9 µM. In test [2], the Ratio IC50 came to 3.4. Besides, the inhibition in vivo at 1 mg/kg in test [4] was determined as 58%.
On to `COc1cccc(CC2CCN(CCCCOc3ccc4c5c(c(=O)oc4c3)CCCC5)CC2)c1`, for which the results for the IC50 in test [1] and in test [3] were 27.8 µM and 13.7 µM, respectively. In test [2], the Ratio IC50 is 2.
Consider `COc1cccc(CN2CCN(CCOc3ccc4c(c3)oc(=O)c3ccccc34)CC2)c1`, for which the IC50 was more than 40 µM in test [1] and 11.4 µM in test [3]. Further, the Ratio IC50 in test [2] is more than 3.
On to `CCN(C)C(=O)Oc1cc(C(C)N(C)C)c2c(c1)oc(=O)c1ccccc12` (racemic), for which the Ratio IC50 in test [5] was more than 4. For the same compound, the IC50 in test [3] is more than 40 µM.
Take `COc1cccc(CN(C)CCCOc2ccc3c4c(c(=O)oc3c2)CCCC4)c1`: the values for the IC50 in test [1] and in test [3] were more than 40 µM and 2.7 µM, respectively. Moreover, in test [2], the Ratio IC50 was more than 14.
On to `C[C@@H](c1ccc2c(c1)oc(=O)c1ccccc12)N(C)C`, for which, in test [2], the Ratio IC50 came out at 2.1. Also, the inhibition in vivo at 1 mg/kg in test [4] was found to be 71%.
For `CN(CCCCOc1ccc2c(c1)oc(=O)c1ccccc12)Cc1ccccc1`, the IC50 in test [1] stood at 6.5 µM; in test [3], 1.1 µM. The Ratio IC50 in test [2] amounted to 5.9. For the same compound, the inhibition in vivo at 1 mg/kg in test [4] came out at 62%.
For `CC(c1cc(O)c2c(c1)oc(=O)c1ccccc12)N(C)C` (racemic), in test [5], the Ratio IC50 is 4.5. In test [4], the inhibition in vivo at 1 mg/kg was determined as 49%.
Regarding `CC(c1cc(O)cc2oc(=O)c3ccccc3c12)N(C)C` (racemic), the IC50 in test [1] was more than 40 µM. Also, in test [2], the Ratio IC50 is more than 1.
Regarding `COc1cccc(CN(C)CCCCOc2ccc3c(c2)oc(=O)c2ccccc23)c1`, the IC50 in test [1] came out at 17.6 µM; in test [3], 8.3 µM. Moreover, the Ratio IC50 in test [2] was 2.1.
Take `O=c1oc2cc(OCCN3CCN(Cc4ccccc4)CC3)ccc2c2c1CCCC2`: the results for the IC50 in test [1] and in test [3] were 32 µM and 1.3 µM, respectively. Moreover, in test [2], the Ratio IC50 stood at 24.6.
As to `O=c1oc2cc(OCCCCN3CCN(Cc4ccccc4)CC3)ccc2c2ccccc12`, the figures for the IC50 in test [1] and in test [3] were more than 40 µM and 8.2 µM, respectively. For the same compound, in test [2], the Ratio IC50 was more than 4.
For the compound `COc1cccc(CC2CCN(CCOc3ccc4c5c(c(=O)oc4c3)CCCC5)CC2)c1`, the IC50 in test [1] is more than 40 µM; in test [3], 37.2 µM. Moreover, the Ratio IC50 in test [2] was more than 1.
On to `COc1cccc(CN2CCN(CCCOc3ccc4c(c3)oc(=O)c3ccccc34)CC2)c1`, for which the IC50 in test [1] is more than 40 µM; in test [3] it was 18 µM. Moreover, the Ratio IC50 in test [2] is more than 2.
In the case of `O=c1oc2cc(OCCN3CCC(Cc4ccccc4)CC3)ccc2c2c1CCCC2`, the results for the IC50 in test [1] and in test [3] were more than 40 µM and 8.1 µM, respectively. In addition, in test [2], the Ratio IC50 was more than 5.
Turning to `CN(CCCCOc1ccc2c3c(c(=O)oc2c1)CCCC3)Cc1ccccc1`, the IC50 in test [1] came out at 18.9 µM; in test [3] it was 1 µM. For the same compound, the Ratio IC50 in test [2] amounted to 18.9. The inhibition in vivo at 1 mg/kg in test [4] is 65%.
Regarding `COc1cccc(CN2CCN(CCCCOc3ccc4c5c(c(=O)oc4c3)CCCC5)CC2)c1`, the IC50 in test [1] worked out at 23.4 µM; in test [3], 8.7 µM. The Ratio IC50 in test [2] is 2.7.
`COc1cc(C(C)N(C)C)cc2oc(=O)c3ccccc3c12` (racemic): the Ratio IC50 in test [2] came to 7.5. Besides, the inhibition in vivo at 1 mg/kg in test [4] amounted to 71%.
On to `O=c1oc2cc(OCCCCN3CCC(Cc4ccccc4)CC3)ccc2c2c1CCCC2`, for which the half-inhibitory concentration (IC50) in test [1] is 20.1 µM; in test [3], 9.2 µM. Moreover, the Ratio IC50 in test [2] came to 2.2.
Regarding `CN(CCCOc1ccc2c(c1)oc(=O)c1ccccc12)Cc1ccccc1`, the IC50 in test [1] was 14.9 µM; in test [3], 8.5 µM. In addition, in test [2], the Ratio IC50 came out at 1.7.
In the same order, the values of `COc1cccc(CN(C)CCOc2ccc3c(c2)oc(=O)c2ccccc23)c1` are 33.2 µM, 18.4 µM and 1.8.
In the case of `COc1cccc(CN(C)CCCOc2ccc3c(c2)oc(=O)c2ccccc23)c1`, the IC50 was 29.2 µM in test [1] and 20.9 µM in test [3]. The Ratio IC50 in test [2] worked out at 1.4.
As to `COc1cccc(CN2CCN(CCCOc3ccc4c5c(c(=O)oc4c3)CCCC5)CC2)c1`, the IC50 in test [1] is 18.4 µM; in test [3], 6.2 µM. Besides, the Ratio IC50 in test [2] was 2.9.
As for `O=c1oc2cc(OCCCN3CCC(Cc4ccccc4)CC3)ccc2c2ccccc12`, the IC50 in test [1] is 21.3 µM; in test [3] it was 4.1 µM. In test [2], the Ratio IC50 was 5.2.
Consider `CC(c1ccc2c(c1)oc(=O)c1ccccc12)N(C)C` (racemic), for which the Ratio IC50 in test [2] is 1.6. Besides, in test [4], the inhibition in vivo at 1 mg/kg was 70%.
For `O=c1oc2cc(OCCCN3CCC(Cc4ccccc4)CC3)ccc2c2c1CCCC2`, the IC50 in test [1] was more than 40 µM; in test [3], 4.3 µM. For the same compound, the Ratio IC50 in test [2] was more than 9.
As for `COc1cccc(CC2CCN(CCCOc3ccc4c(c3)oc(=O)c3ccccc34)CC2)c1`, the half-maximal inhibitory concentration (IC50) in test [1] is more than 40 µM; in test [3], 18.5 µM. Besides, the Ratio IC50 in test [2] is more than 2.
For the compound `O=c1oc2cc(OCCCCN3CCC(Cc4ccccc4)CC3)ccc2c2ccccc12`, the figures for the IC50 in test [1] and in test [3] were more than 40 µM and 14.2 µM, respectively. Also, the Ratio IC50 in test [2] was more than 2.
In the case of `CN(CCCOc1ccc2c3c(c(=O)oc2c1)CCCC3)Cc1ccccc1`, the results for the IC50 in test [1] and in test [3] were 15.9 µM and 2.1 µM, respectively. The Ratio IC50 in test [2] was found to be 7.6.
For `COc1cccc(CN2CCN(CCCCOc3ccc4c(c3)oc(=O)c3ccccc34)CC2)c1`, the IC50 was more than 40 µM in test [1] and 21.3 µM in test [3]. In addition, the Ratio IC50 in test [2] is more than 1.
With `COc1cccc(CN2CCN(CCOc3ccc4c5c(c(=O)oc4c3)CCCC5)CC2)c1`, the IC50 in test [1] is more than 40 µM; in test [3], 7.3 µM. For the same compound, in test [2], the Ratio IC50 was more than 5.
Consider `COc1cc2c(cc1OC)C(=O)C(CC1CCN(Cc3ccccc3)CC1)C2` (configuration not stated) [DONEPEZIL], for which the inhibition in vivo at 1 mg/kg in test [4] came out at 58%.
On to `COc1cccc(CN(C)CCCCOc2ccc3c4c(c(=O)oc3c2)CCCC4)c1`, for which the IC50 is more than 40 µM in test [1] and 1.7 µM in test [3]. The Ratio IC50 in test [2] is more than 23.
For `CN(CCOc1ccc2c3c(c(=O)oc2c1)CCCC3)Cc1ccccc1`, the IC50 in test [1] is more than 40 µM; in test [3], 2.8 µM. Further, in test [2], the Ratio IC50 was more than 14.
In the case of `O=c1oc2cc(OCCCCN3CCN(Cc4ccccc4)CC3)ccc2c2c1CCCC2`, the IC50 in test [1] worked out at 14.6 µM; in test [3] it was 6.4 µM. In addition, in test [2], the Ratio IC50 was 2.3.
As for `O=c1oc2cc(OCCN3CCC(Cc4ccccc4)CC3)ccc2c2ccccc12`, the IC50 in test [1] was more than 40 µM; in test [3] it was 20 µM. Moreover, the Ratio IC50 in test [2] is more than 2.
`COc1cccc(CC2CCN(CCCCOc3ccc4c(c3)oc(=O)c3ccccc34)CC2)c1`: the IC50 in test [1] is more than 40 µM; in test [3], 27.4 µM. Also, the Ratio IC50 in test [2] is more than 1.
`O=c1oc2cc(OCCCN3CCN(Cc4ccccc4)CC3)ccc2c2ccccc12`: the figures for the IC50 in test [1] and in test [3] were 3.7 µM and 0.8 µM, respectively. Besides, in test [2], the Ratio IC50 worked out at 4.6. The inhibition in vivo at 1 mg/kg in test [4] was 85%.
`COc1cccc(CN(C)CCOc2ccc3c4c(c(=O)oc3c2)CCCC4)c1`: the IC50 is more than 40 µM in test [1] and 6 µM in test [3]. The Ratio IC50 in test [2] is more than 6.
As for `CCN(C)C(=O)Oc1cccc([C@H](C)N(C)C)c1` (racemic) [RIVASTIGMINE], the inhibition in vivo at 1 mg/kg in test [4] is 85%.
As to `COc1cccc(CC2CCN(CCCOc3ccc4c5c(c(=O)oc4c3)CCCC5)CC2)c1`, the IC50 in test [1] was more than 40 µM; in test [3], 4.9 µM. Further, in test [2], the Ratio IC50 was more than 8.
In the same order, the values of `O=c1oc2cc(OCCN3CCN(Cc4ccccc4)CC3)ccc2c2ccccc12` are 12.1 µM, 0.9 µM and 13.4.
As for `CN(CCOc1ccc2c(c1)oc(=O)c1ccccc12)Cc1ccccc1`, the IC50 in test [1] is 14.1 µM; in test [3] it was 6.7 µM. The Ratio IC50 in test [2] was 2.1.
